Active and inactive are the calls of the source.
Tests used:
Staphylococcus aureus [1] = experiment: Antibacterial activity against vancomycin resistant Staphylococcus aureus 10 assessed as inhibition of bacterial growth at 0.5 ug/ml incubated for 18 to 20 hrs by CLSI protocol based broth microdilution method; format: functional, organism-based; settings: dose 0.5 µg/ml, time 18-20 hrs
Staphylococcus aureus [2] = experiment: Antibacterial activity against methicillin resistant Staphylococcus aureus 384 assessed as inhibition of bacterial growth at 0.5 ug/ml incubated for 18 to 20 hrs by CLSI protocol based broth microdilution method; format: functional, organism-based; settings: dose 0.5 µg/ml, time 18-20 hrs
Staphylococcus aureus [3] = experiment: Antibacterial activity against methicillin sensitive Staphylococcus aureus 6538 assessed as inhibition of bacterial growth at 0.5 ug/ml incubated for 18 to 20 hrs by CLSI protocol based broth microdilution method; format: functional, organism-based; settings: dose 0.5 µg/ml, time 18-20 hrs
Outline: (§1)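 Staphylococcal and E. coli strains were diluted from a 0.5 McFarland suspension in cation-adjusted Mueller Hinton broth to ~5 × 10^5 CFU mL−1. They were incubated with serial dilutions of test agent in broth microdilution, and the MIC was recorded.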

[4] = Cytotoxicity against African green monkey Vero cells assessed as tolerance by measuring cell viability upto 128 ug/ml incubated for 24 hrs by MTS assay relative to control; format: toxicity, cell-based; settings: chlorocebus sabaeus, up to 128 µg/mL, read-out: Activity
Outline: (§2)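 Vero or HaCaT cells were exposed to 32, 64 and 128 μg mL−1 compound in triplicate for 24 h at 37 °C, 5% CO2, with a DMSO control. MTS was then added for 4 h and OD490 read. Analysis used two-way ANOVA with Dunnett's post hoc test (p < 0.05).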

Staphylococcus aureus [5] = experiment: Antibacterial activity against methicillin sensitive Staphylococcus aureus 107 assessed as inhibition of bacterial growth at 0.5 ug/ml incubated for 18 to 20 hrs by CLSI protocol based broth microdilution method; format: functional, organism-based; settings: dose 0.5 µg/ml, time 18-20 hrs; outline: as §1
Staphylococcus aureus [6] = experiment: Antibacterial activity against vancomycin resistant Staphylococcus aureus 9 assessed as inhibition of bacterial growth at 0.5 ug/ml incubated for 18 to 20 hrs by CLSI protocol based broth microdilution method; format: functional, organism-based; settings: dose 0.5 µg/ml, time 18-20 hrs
[7] = Cytotoxicity against human HaCaT cells assessed as tolerance by measuring cell viability at 64 ug/ml incubated for 24 hrs by MTS assay relative to control; format: toxicity, cell-based; settings: at 64 µg/mL, read-out: Activity; outline: as §2
Staphylococcus aureus [8] = experiment: Antibacterial activity against methicillin resistant Staphylococcus aureus 386 assessed as inhibition of bacterial growth at 0.5 ug/ml incubated for 18 to 20 hrs by CLSI protocol based broth microdilution method; format: functional, organism-based; settings: dose 0.5 µg/ml, time 18-20 hrs
Staphylococcus aureus [9] = experiment: Antibacterial activity against methicillin resistant Staphylococcus aureus 123 assessed as inhibition of bacterial growth at 0.5 ug/ml incubated for 18 to 20 hrs by CLSI protocol based broth microdilution method; format: functional, organism-based; settings: dose 0.5 µg/ml, time 18-20 hrs
Staphylococcus aureus [10] = experiment: Antibacterial activity against vancomycin resistant Staphylococcus aureus 12 assessed as inhibition of bacterial growth at 0.5 ug/ml incubated for 18 to 20 hrs by CLSI protocol based broth microdilution method; format: functional, organism-based; settings: dose 0.5 µg/ml, time 18-20 hrs
Staphylococcus aureus [11] = experiment: Antibacterial activity against methicillin resistant Staphylococcus aureus 385 assessed as inhibition of bacterial growth at 0.5 ug/ml incubated for 18 to 20 hrs by CLSI protocol based broth microdilution method; format: functional, organism-based; settings: dose 0.5 µg/ml, time 18-20 hrs
Staphylococcus aureus [12] = experiment: Antibacterial activity against methicillin resistant Staphylococcus aureus 119 assessed as inhibition of bacterial growth at 0.5 ug/ml incubated for 18 to 20 hrs by CLSI protocol based broth microdilution method; format: functional, organism-based; settings: dose 0.5 µg/ml, time 18-20 hrs
Staphylococcus aureus [13] = experiment: Induction of drug resistance in methicillin resistant Staphylococcus aureus NRS384 USA300 assessed as fold change in MIC measured from passage 5 to 14 by broth microdilution method; format: functional
Outline: (§3)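 Multi-step resistance in MRSA USA300 over 14 consecutive passages, with rifampicin as the control antibiotic. The MIC was determined by broth microdilution at each passage. Resistance was defined as a greater than four-fold rise over the initial MIC.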

Staphylococcus aureus [14] = experiment: Induction of drug resistance in methicillin resistant Staphylococcus aureus NRS384 USA300 assessed as fold change in MIC measured after 4 passages by broth microdilution method; format: functional; outline: as §3
[15] = Cytotoxicity against human HaCaT cells assessed as tolerance by measuring cell viability upto 128 ug/ml incubated for 24 hrs by MTS assay relative to control; format: toxicity, cell-based; settings: up to 128 µg/mL, read-out: Activity; outline: as §2
Vero = experiment: Cytotoxicity against African green monkey Vero cells assessed as reduction in cell viability at 64 ug/ml incubated for 24 hrs by MTS assay; format: toxicity, cell-based; settings: chlorocebus sabaeus, dose 64 µg/ml; outline: as §2
Escherichia coli = experiment: Antibacterial activity against Escherichia coli JW55031 assessed as inhibition of bacterial growth incubated for 18 to 20 hrs by CLSI protocol based broth microdilution method; format: functional; settings: time 18-20 hrs; outline: as §1
Clostridioides difficile = experiment: Antibacterial activity against Clostridioides difficile ATCC BAA 1870 assessed as inhibition of bacterial growth incubated for 18 to 20 hrs by CLSI protocol based broth microdilution method; format: functional; settings: time 18-20 hrs
Outline: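 C. difficile was diluted from a 0.5 McFarland suspension in BHI supplemented with hemin and vitamin K. It was incubated with serial dilutions of test agent in broth microdilution, and the MIC was recorded.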

Staphylococcus aureus [16] = experiment: Antibacterial activity against methicillin resistant Staphylococcus aureus NRS384 USA300 assessed as inhibition of bacterial growth incubated for 18 to 20 hrs by CLSI protocol based broth microdilution method; format: functional; settings: time 18-20 hrs
Outline: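 Broth microdilution against staphylococcal clinical isolates. Each strain was prepared as a 0.5 McFarland suspension and diluted in cation-adjusted Mueller Hinton broth to ~5 × 10^5 CFU mL−1. Serial dilutions of test agents in DMSO stock were incubated with the bacteria, and the MIC was recorded.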

Staphylococcus aureus [17] = experiment: (§4) Antibacterial activity against methicillin resistant Staphylococcus aureus NRS384 USA300 infected in Balb/c mouse model of skin infection assessed as healing administered topically twice daily for three consecutive days from day 4 to 6 and measured 24 hrs post last dose; format: functional, organism-based; settings: route top, time 4.0 day
Outline: (§5)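 Mice were anesthetized with 2,2,2-tribromoethanol and injected subcutaneously with 100 μL containing 2 × 10^9 CFU MRSA USA300 in 0.5% HPMC in saline. Topical treatment used a petroleum jelly vehicle, with a fusidic acid positive control. Lesions were photographed 24 h after the last dose. A ~1.5 cm2 skin patch (homogenized in 1 mL saline) and the spleen (in 0.5 mL) were serially diluted and plated on MSA at 37 °C overnight for CFU.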

Staphylococcus aureus [18] = experiment: as §4, with “reduction in bacterial burden in skin lesions” for “healing”; format: functional; settings: route top; time 4 day; outline: as §5
Staphylococcus aureus [19] = experiment: Antibacterial activity against methicillin resistant Staphylococcus aureus NRS384 USA300 infected in Balb/c mouse model of skin infection assessed as reduction in inflammation administered topically twice daily for three consecutive days from day 4 to 6 and measured 24 hrs post last dose; format: functional, organism-based; settings: route top, time 4.0 day; outline: as §5

| Compound | Activity (Staphylococcus aureus [1]) | Activity (Staphylococcus aureus [2]) | Activity (Staphylococcus aureus [3]) | Activity (Staphylococcus aureus [5]) | Activity (Staphylococcus aureus [6]) | Activity (Staphylococcus aureus [8]) | Activity (Staphylococcus aureus [9]) | Activity (Staphylococcus aureus [10]) | Activity (Staphylococcus aureus [11]) | Activity (Staphylococcus aureus [12]) | other results |
| --- | --- | --- | --- | --- | --- | --- | --- | --- | --- | --- | --- |
| C/C(=N\NC(=N)N)c1ccc(NC(=O)Nc2ccc(C#CC3(N)CCCCC3)cc2)cc1 | Active | Active | Active | Active | Active | Active | Active | Active | Active | Active | viability at 24 h [4]: 100%; viability at 24 h, 64 ug/ml [7]: 100% |
| CO[C@H]1/C=C/O[C@@]2(C)Oc3c(C)c(O)c4c(O)c(c(/C=N/N5CCN(C)CC5)c(O)c4c3C2=O)NC(=O)/C(C)=C\C=C\[C@H](C)[C@H](O)[C@@H](C)[C@@H](O)[C@@H](C)[C@H](OC(C)=O)[C@@H]1C [RIFAMPIN] |  |  |  |  |  |  |  |  |  |  | fold change (FC) (Staphylococcus aureus [13]): 15; fold change (FC) (Staphylococcus aureus [14]): >4 |
| C/C(=N\NC(=N)N)c1ccc(NC(=O)Nc2ccc(C#CC(C)(C)O)cc2)cc1 | Active | Active | Active | Active | Active | Active | Active | Active | Active | Active | viability at 24 h [15]: 100%; Activity (Vero): Non-Toxic |
| C/C(=N\NC(=N)N)c1ccc(NC(=O)Nc2ccc(C#CC3CC3)cc2)cc1 |  |  |  |  |  |  |  |  |  |  | MIC (Escherichia coli): ≥ 64 µg/mL; MIC (Clostridioides difficile): ≥ 64 µg/mL; MIC (Staphylococcus aureus [16]): ≥ 64 µg/mL |
| CC(=O)O[C@H]1C[C@@]2(C)[C@@H](C[C@@H](O)[C@H]3[C@@]4(C)CC[C@@H](O)[C@@H](C)[C@@H]4CC[C@@]32C)/C1=C(\CCC=C(C)C)C(=O)O [FUSIDIC ACID] |  |  |  |  |  |  |  |  |  |  | Activity (Staphylococcus aureus [17]): Active; Activity (Staphylococcus aureus [18]): 1.5 log10CFU/ml; Activity (Staphylococcus aureus [19]): Active |

— ChEMBL document CHEMBL5230171, “Expanding the structure-activity relationships of alkynyl diphenylurea scaffold as promising antibacterial agents” (RSC Med Chem, 2023)
